High-throughput results deposited in PubChem by several laboratories.
Hits are enriched below; roughly 0.73% of the tested compounds scored in any of these assays.
Keap1-Nrf2 PPI: inhibitors of human Keap1-Nrf2 protein-protein interaction; Q14145; Keap1 Kelch-Nrf2 peptide fluorescence polarization, 1536-well; inhibition, % at 9.4 µM; 340,000 tested, 0.15% active; AID 504523; in the data active = inhibition above about 12%;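 note: human Keap1 Kelch domain with fluorescein labeled Nrf2 9mer peptide probe; 0% = neutral control wells and 100% = peptide positive control; higher means more block of Keap1 binding to Nrf2 peptide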
Target sequence (Q14145 whole entry, looked up, the tested form may be a part): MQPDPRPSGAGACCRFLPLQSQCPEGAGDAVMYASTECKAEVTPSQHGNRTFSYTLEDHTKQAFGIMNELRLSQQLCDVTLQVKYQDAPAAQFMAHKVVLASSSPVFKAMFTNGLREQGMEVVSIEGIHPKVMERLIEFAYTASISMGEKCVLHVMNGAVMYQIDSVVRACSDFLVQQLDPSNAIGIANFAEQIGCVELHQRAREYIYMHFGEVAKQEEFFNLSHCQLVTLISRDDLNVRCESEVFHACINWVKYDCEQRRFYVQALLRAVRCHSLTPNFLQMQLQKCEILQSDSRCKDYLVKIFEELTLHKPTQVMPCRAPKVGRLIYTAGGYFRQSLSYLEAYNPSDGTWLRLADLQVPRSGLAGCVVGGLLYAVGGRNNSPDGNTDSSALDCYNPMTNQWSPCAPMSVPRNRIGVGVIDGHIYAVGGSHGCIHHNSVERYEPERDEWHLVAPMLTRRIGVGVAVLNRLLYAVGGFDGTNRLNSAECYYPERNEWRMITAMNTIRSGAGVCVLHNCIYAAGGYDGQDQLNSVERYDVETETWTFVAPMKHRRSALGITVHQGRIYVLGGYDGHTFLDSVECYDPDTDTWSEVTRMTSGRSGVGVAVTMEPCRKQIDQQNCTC
RTF Ca sens inh: cardiac RTF calcium desensitization; P19429+P45379; IANBD-labeled cardiac RTF, Ca2+ fluorescence; inhibition, % at 7.15 µM; AID 493244; 340,000 tested, 0.12% active;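 active = inhibition above the mean inhibition of all tested compounds plus 3 SD, cut at about 17% in these data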;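 note: assay run at fixed EC70 calcium of 1.6 mM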
Tn7 DDE FP: disrupts Tn7 cyclic peptide binding to fibrin D-Dimer-E complex | FP displacement of FITC-Tn7 peptide from fibrin DD(E); 0% = median of compound wells per plate | inhibition, % at 8.3 µM | 370,000 tested, 0.13% active;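 active = inhibition above the mean of compounds falling within the control limits plus 3 SD of them, cut at about 14% in these data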;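 note: 0% = plate median of compound wells and 100% = 10 µM Aha-Tn7 peptide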
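Assay system: Fibrin-DD(E) protein isolated from polymerized human fibrin clots; read-out basis: percent inhibition; medium: Tris/NaCl/CaCl2 buffer, pH 7.8; signal: FP measurement; incubation: 10 min plus 3 h, room temperature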
C-LANA FP: inhibitors of KSHV LANA C-terminal domain DNA binding; MBP-C-LANA/FAM-LBS DNA binding, fluorescence polarization; inhibition, % at 9 µM; 340,000 tested, 0.078% active; AID 504423;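 active = highest replicate inhibition at or above 60% at 9 µM, even if other replicates fall short; inactive = all replicates below 60% inhibition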;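 note: 0% = neutral control wells and 100% = 4 µM acridine orange control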
cardiac RTF act: cardiac RTF calcium sensitization | activation, % at 7.2 µM | P19429+P45379 | 340,000 tested, 0.24% active | AID 493008 | IANBD-labeled TnC RTF fluorescence at EC20 calcium; 0% EC20 calcium, 100% full calcium;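 active = activation above the mean over all tested compounds plus 3 SD, cut at about 30% in these data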;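 note: rise in fluorescence read as greater calcium sensitivity of cardiac thin filaments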
DDE Tn6 FP inh: disrupts Tn6 cyclic peptide binding to fibrin D-Dimer-E complex; Fibrin DD(E) TRITC-Tn6 fluorescence polarization displacement; AID 720509; 370,000 tested, 0.21% active; inhibition, % at 8.3 µM;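 active = inhibition above a per-campaign cutoff: mean of compounds within control limits plus 3 SD, cut at about 15% in these data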;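 note: 0% = median of all compound wells on the plate and 100% = blocking peptide control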
Tn6 DDE ctr: counter-screen for inhibitors of Tn6 peptide binding to fibrin DD(E); inhibition, % at 8.3 µM; 680 tested, 2% active; AID 720621; shares compounds with DDE Tn6 FP inh; TRITC-Tn6 fluorescence polarization displacement; 0% = median of compound wells, not DMSO;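 active = inhibition above the mean of test compounds lying between the control limits plus 3 SD of those, cut at about 14% in these data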;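 note: 0% = median of compound wells and 100% = wells with Aha-Tn7 blocking peptide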
DDE Tn6 confirm: DD(E)-Tn6 binding inhibition, FP confirmation. FP displacement of TRITC-Tn6 peptide from DD(E); 0% = per-plate median of test wells. inhibition, % at 8.3 µM. shares compounds with DDE Tn6 FP inh. 680 tested, 10% active;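 active = inhibition above the mean of compounds lying within the control limits plus 3 SD, cut at about 16% in these data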;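 note: 100% = high control wells holding a competing inhibitor peptide at 10 µM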
The depositor's hits bear a star; · = no result given.

SMILES	Keap1-Nrf2 PPI	RTF Ca sens inh	Tn7 DDE FP	C-LANA FP	cardiac RTF act	DDE Tn6 FP inh	Tn6 DDE ctr	DDE Tn6 confirm
CC(C)CN1C(=O)[C@]2(CC(=O)N(C)C2c2ccccc2)c2cc(-n3cc(C4=CCCCC4)nn3)ccc21 (some centres undefined)	·	·	-1	·	·	15*	8	7
Cc1ccccc1NS(=O)(=O)c1ccc(OCCNS(C)(=O)=O)cc1	-2	-14	1	2	4	17*	-8	-13
CC1=CC(=O)C=CC1=Nc1ccc(N(C)C)cc1	·	·	-7	·	·	22*	2	-2
COc1ccc2ccccc2c1C=NNC(=O)c1cc(-c2ccc(C)c(C)c2)n[nH]1	·	·	-1	·	·	26*	12	16*
COC(=O)[C@]12C[C@H](CC(=O)NCc3ccccc3)C(=O)N(Cc3cccc4ccccc34)C1=C[C@H](C(C)(C)C)O[C@@H]2C	·	·	-4	·	·	-1	·	·
OCC1OC(C(N=Nc2ccccc2)=NNc2ccccc2)C(O)C1O (centres undefined)	·	·	-1	·	·	-4	·	·
Cc1ccc(Cn2c(=N)c(C(=O)NC3CCCCC3)cc3c(=O)n4ccccc4nc32)cc1	-2	-11	-2	13	-2	1	·	·
Cc1ccc2c(c1)N(Cc1ccccn1)C(=O)C(C)O2 (centres undefined)	-3	-3	5	-1	15	17*	-5	-9
COC1=CC(=O)OC(c2ccc(C(F)(F)F)cc2)C1 (centres undefined)	·	·	9	·	·	16*	1	-5
CCN(CC)c1ccc(/C=C(\C#N)C(N)=O)cc1	-16	-3	-14	-1	7	-4	·	·
CCOc1ccc(S(=O)(=O)N(CC(=O)NCc2cccnc2)c2ccc(F)cc2)cc1	-3	-2	3	-1	-6	18*	-3	-3
CCOc1ccc(C2C(C(=O)c3cccs3)=C(O)C(=O)N2Cc2cccnc2)cc1OC (centres undefined)	-6	-10	-10	0	5	2	·	·
CCN1CCCCC(NC(=O)COCc2ccccc2)C1=O (centres undefined)	·	·	-8	·	·	3	·	·
COC(=O)[C@]12C[C@H](CC(=O)N3CCN(C(=O)c4ccco4)CC3)C(=O)N(CCC3=CCCCC3)C1=C[C@H](COCc1ccccc1)O[C@@H]2C	·	·	-4	·	·	-9	·	·
O=c1[nH]nc(SCc2ccccc2Cl)n1-c1ccc2c(c1)OCCO2	-1	·	3	3	·	16*	-6	-7
COC(=O)[C@]12C[C@H](CC(=O)N3CCSCC3)C(=O)N(Cc3ccc4c(c3)OCO4)C1=C[C@H](C(C)C)O[C@@H]2C1CC1	·	·	0	·	·	-4	·	·
O=C(COC(=O)c1ccccc1NC(=O)c1ccccc1)c1cccc([N+](=O)[O-])c1	-2	-6	3	-1	2	17*	3	5
CCC(C#Cc1ccccc1)N(C)C(N)=NC(=O)/C=C/c1ccccc1 (centres undefined)	·	·	-2	·	·	-2	·	·
CCc1ccc(CNCC(=O)N2CCC3(CC2)OCCO3)s1	·	·	4	·	·	-3	·	·
Oc1ccc(N2CCN(C(=S)NCCc3ccccc3)CC2)cc1	2	3	-6	0	-2	16*	8	12
O=C(NNS(=O)(=O)c1ccc(F)cc1)c1ccc(S(=O)(=O)N2CCCCC2)cc1	-4	-23	3	0	5	6	·	·
C=CCn1c(SCC(=O)C(C)(C)C)nnc1-c1ccc(Cl)cc1	·	·	-3	·	·	-5	·	·
C#CCNC(=O)C[C@@H]1C[C@]2(C(=O)OCC)CCC3=C2N(CCC3)C1=O	·	·	-3	·	·	3	·	·
C#CCN1CC(COc2ccccc2)OCCS1(=O)=O (centres undefined)	·	·	-9	·	·	-3	·	·
CC(C)(C)c1ccc(NC(=O)CCNC(=O)c2ccco2)cc1	-3	-2	8	2	-6	15*	-5	-5
SMILES	Keap1-Nrf2 PPI	RTF Ca sens inh	Tn7 DDE FP	C-LANA FP	cardiac RTF act	DDE Tn6 FP inh	Tn6 DDE ctr	DDE Tn6 confirm
CC(=O)N1CCc2cc(S(=O)(=O)NCCC(=O)NCc3ccccc3)ccc21	·	·	1	·	·	18*	1	0
Nc1ccc(-c2nc3ccc(N)cc3[nH]2)cc1	0	1	-4	0	3	-1	·	·
O=C(NC(Cc1cccc(F)c1)C(=O)O)C1CCCCC1 (centres undefined)	-1	5	-3	3	-1	16*	-2	-6
O=C(COc1ccccc1Cl)NC(=S)Nc1ccccc1N1CCCC1	-6	-3	8	1	-3	16*	11	5
CCN(CC)C(=O)CC[C@@H]1CC[C@]2(CCCN(S(=O)(=O)c3ccccc3)C2)O1	·	·	-3	·	·	-7	·	·
COc1ccc(NC(=O)C(=O)N/N=C/c2cccnc2)c(OC)c1	-3	0	8	-1	0	16*	2	-3
CC(=O)N1CCc2cc(S(=O)(=O)NCCC(=O)NCCc3ccccc3)ccc21	-3	-5	-3	0	2	8	·	·
Cc1c(CN2CCC(C(=O)Nc3ccc(Oc4ccccc4)nc3)CC2)cnn1C	-2	-4	-2	0	-1	15*	9	6
CCN1CCN(c2ccc(S(=O)(=O)N3CCCCC3)cc2NC(=O)/C=C/c2cccc(OC)c2OC)CC1	1	3	10	-1	-5	16*	-5	-8
COc1ccc(N2CCN(C(=S)NCCc3ccccc3)CC2)cc1	-3	0	-6	1	2	10	·	·
O=C(Nc1ncccn1)c1ccc([N+](=O)[O-])cc1Cl	-2	-3	1	8	-1	-2	·	·
CCOC(=O)Cc1cc(-c2ccc(F)cc2)nc2ccc3ccccc3c12	-5	1	11	7	0	16*	-1	-6
Cc1cc(NC(=O)COc2cc(F)cc(F)c2)n(-c2ccccc2)n1	·	·	9	·	·	-6	·	·
COC(=O)C1=C(N)Oc2cc(N(C)C)ccc2C1c1ccccc1OC (centres undefined)	-10	-6	7	3	5	36*	7	-9
